Read-outs that look alike come from different tables or passages of the source.
Key:
[1] = tested on: A549; assay: MTT drug sensitivity assay; type: cell-based; conditions: Homo sapiens, A549, 72 h, read-out: In vitro growth inhibitory activity (IC50 ± SD) A549
Outline: (§1)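 ATCC lines were grown at 37 °C, 5% CO2 with 10% FBS and 2 mM L-glutamine (A549, MCF-7: RPMI-1640; HCT-116, U-2 OS: McCoy's 5A; U-87 MG: MEM; HEK293: DMEM). Test compound 0–50 µM for 72 h, then MTT 0.4 mg/ml in PBS, 3 h, 37 °C. Formazan dissolved in DMSO, absorbance 540 nm. IC50 relative to 1% v/v DMSO-treated cells; three independent runs.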

[2] = tested on: HCT-116; assay: MTT drug sensitivity assay; type: cell-based; conditions: Homo sapiens, HCT-116, 72 h, read-out: In vitro growth inhibitory activity (IC50 ± SD) HCT-116
Outline: as §1

[3] = tested on: MCF-7; assay: MTT drug sensitivity assay; type: cell-based; conditions: Homo sapiens, MCF7, 72 h, read-out: In vitro growth inhibitory activity (IC50 ± SD) MCF-7
Outline: as §1

[4] = tested on: U-2 OS; assay: MTT drug sensitivity assay; type: cell-based; conditions: Homo sapiens, U2OS, 72 h, read-out: In vitro growth inhibitory activity (IC50 ± SD) U-2 OS
Outline: as §1

[5] = tested on: U-87 MG; assay: MTT drug sensitivity assay; type: cell-based; conditions: Homo sapiens, 72 h, read-out: In vitro growth inhibitory activity (IC50 ± SD) U-87 MG
Outline: as §1

[6] = tested on: HEK293; assay: MTT drug sensitivity assay; type: cell-based; conditions: Homo sapiens, HEK293, 72 h, read-out: In vitro growth inhibitory activity (IC50 ± SD) HEK293
Outline: as §1

[7] = tested on: all investigated cell lines, including HEK293; assay: MTT drug sensitivity assay, statement over all cell lines; type: cell-based; conditions: Homo sapiens, HEK293, 72 h, read-out: IC50 for all investigated cell lines
Outline: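 Cells were exposed to test compound at 0–50 µM for 72 h. Lines: A549 and MCF-7 (RPMI-1640), HCT-116 and U-2 OS (McCoy's 5A), U-87 MG (MEM), HEK293 (DMEM); all with 10% FBS, 37 °C, 5% CO2. MTT (0.4 mg/ml in PBS) for 3 h at 37 °C; formazan dissolved in DMSO; A540. ETP and m-AMSA as references; independent triplicate.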

[8] = molecular target: T1, Topo IIα (Homo sapiens, UniProt P11388); assay: pBR322 DNA relaxation assay; type: biochemical; conditions: for Inhibition of Topo IIα-mediated pBR322 relaxation: gel
T1 sequence (P11388 whole entry): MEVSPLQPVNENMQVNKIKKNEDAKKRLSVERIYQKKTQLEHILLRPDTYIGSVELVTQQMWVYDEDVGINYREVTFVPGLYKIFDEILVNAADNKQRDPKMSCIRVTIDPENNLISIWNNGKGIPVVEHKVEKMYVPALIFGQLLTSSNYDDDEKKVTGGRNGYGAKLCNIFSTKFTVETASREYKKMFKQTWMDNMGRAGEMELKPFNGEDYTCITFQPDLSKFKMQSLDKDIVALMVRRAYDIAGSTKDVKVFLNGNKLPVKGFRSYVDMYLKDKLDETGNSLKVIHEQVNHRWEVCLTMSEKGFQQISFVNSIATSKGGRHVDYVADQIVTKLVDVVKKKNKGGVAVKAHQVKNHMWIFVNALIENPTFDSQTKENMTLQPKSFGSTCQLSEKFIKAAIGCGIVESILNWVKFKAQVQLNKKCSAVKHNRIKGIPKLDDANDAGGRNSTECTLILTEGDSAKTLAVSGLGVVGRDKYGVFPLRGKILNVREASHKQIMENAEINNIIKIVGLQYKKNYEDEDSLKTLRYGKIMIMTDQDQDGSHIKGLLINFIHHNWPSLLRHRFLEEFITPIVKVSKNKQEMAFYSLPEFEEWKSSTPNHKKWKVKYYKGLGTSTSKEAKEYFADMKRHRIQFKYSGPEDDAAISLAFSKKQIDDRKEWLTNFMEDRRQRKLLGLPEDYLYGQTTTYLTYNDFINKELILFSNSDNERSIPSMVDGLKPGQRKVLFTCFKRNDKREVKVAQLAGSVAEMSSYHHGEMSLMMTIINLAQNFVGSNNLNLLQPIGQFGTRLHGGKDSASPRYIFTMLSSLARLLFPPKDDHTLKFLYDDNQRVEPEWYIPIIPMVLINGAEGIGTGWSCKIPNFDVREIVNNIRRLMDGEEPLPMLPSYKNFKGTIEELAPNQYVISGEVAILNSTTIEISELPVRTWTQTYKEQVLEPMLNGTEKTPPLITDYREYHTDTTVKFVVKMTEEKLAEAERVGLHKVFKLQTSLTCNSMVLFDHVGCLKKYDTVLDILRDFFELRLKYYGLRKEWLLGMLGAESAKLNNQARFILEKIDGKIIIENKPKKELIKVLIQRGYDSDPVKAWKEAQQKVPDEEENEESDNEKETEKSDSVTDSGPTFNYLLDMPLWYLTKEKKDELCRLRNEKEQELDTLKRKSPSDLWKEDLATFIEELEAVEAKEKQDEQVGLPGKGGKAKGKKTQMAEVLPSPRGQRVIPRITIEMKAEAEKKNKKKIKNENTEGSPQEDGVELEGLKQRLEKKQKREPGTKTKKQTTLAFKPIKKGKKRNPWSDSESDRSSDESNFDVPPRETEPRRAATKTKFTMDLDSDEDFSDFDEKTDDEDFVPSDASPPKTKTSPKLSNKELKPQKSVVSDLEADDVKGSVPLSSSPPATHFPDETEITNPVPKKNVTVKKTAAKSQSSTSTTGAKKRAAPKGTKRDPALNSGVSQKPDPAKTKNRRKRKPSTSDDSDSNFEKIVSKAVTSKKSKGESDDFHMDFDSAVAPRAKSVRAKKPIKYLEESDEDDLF

[9] = molecular target: T2, human Topo IIβ (Homo sapiens, UniProt Q02880); assay: pBR322 DNA relaxation assay; type: biochemical; conditions: gel
T2 sequence (Q02880 whole entry): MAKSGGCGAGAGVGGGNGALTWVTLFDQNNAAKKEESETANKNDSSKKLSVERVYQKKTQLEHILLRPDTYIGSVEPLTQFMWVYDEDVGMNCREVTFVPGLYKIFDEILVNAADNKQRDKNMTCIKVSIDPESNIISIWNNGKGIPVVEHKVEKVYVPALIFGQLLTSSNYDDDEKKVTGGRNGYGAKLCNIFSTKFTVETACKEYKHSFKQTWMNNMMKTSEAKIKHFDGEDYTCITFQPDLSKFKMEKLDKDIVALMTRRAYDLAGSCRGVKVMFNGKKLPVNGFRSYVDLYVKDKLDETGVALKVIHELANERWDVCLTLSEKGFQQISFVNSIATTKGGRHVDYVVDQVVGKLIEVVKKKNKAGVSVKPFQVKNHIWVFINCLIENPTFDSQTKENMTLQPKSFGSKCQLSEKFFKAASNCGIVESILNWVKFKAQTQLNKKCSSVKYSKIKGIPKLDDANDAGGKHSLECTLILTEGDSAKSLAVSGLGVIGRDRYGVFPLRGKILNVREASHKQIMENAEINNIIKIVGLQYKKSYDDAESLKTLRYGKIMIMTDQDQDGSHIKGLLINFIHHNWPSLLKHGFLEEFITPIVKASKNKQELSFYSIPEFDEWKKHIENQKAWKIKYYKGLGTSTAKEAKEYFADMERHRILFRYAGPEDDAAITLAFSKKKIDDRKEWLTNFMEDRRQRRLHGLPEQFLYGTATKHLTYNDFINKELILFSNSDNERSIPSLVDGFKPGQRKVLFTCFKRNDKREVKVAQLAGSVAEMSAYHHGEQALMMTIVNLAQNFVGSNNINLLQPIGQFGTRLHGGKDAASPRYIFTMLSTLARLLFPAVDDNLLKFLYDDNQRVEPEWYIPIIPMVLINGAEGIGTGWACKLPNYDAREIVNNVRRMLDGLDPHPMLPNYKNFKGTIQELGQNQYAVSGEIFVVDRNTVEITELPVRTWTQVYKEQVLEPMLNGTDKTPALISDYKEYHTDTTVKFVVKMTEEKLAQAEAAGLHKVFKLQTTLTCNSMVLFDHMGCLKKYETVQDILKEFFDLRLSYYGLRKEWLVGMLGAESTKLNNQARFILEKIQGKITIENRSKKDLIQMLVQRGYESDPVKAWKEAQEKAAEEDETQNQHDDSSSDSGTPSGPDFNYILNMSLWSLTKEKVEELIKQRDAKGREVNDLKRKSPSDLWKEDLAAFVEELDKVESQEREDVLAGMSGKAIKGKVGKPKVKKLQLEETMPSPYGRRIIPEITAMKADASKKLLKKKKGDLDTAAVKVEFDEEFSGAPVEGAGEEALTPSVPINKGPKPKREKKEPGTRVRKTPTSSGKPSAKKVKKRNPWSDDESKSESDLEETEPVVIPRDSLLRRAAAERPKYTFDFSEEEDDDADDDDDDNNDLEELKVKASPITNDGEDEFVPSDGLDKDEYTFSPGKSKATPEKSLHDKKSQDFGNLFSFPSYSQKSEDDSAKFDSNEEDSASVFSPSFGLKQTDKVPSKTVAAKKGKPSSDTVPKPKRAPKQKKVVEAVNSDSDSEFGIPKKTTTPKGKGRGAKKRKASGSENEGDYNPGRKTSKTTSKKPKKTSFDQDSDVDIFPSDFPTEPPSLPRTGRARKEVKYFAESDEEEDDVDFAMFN
Outline: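 Supercoiled pBR322 (250 ng) with test compound in reaction buffer. Started by adding diluted human Topo IIβ, incubated 30 min at 37 °C, quenched with loading buffer. Topoisomers separated on 1% agarose in 1× TBE (20 V, 18 h) and visualised by ethidium bromide staining. ETP and ICRF-187 were included as references.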

[10] = molecular target: T1, Topo IIα; assay: kDNA decatenation assay; type: biochemical; conditions: gel
Outline: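 Commercial kit protocol: 250 ng kDNA with test compound in reaction buffer; started by adding diluted human Topo IIα; 30 min at 37 °C; stopped with loading buffer. Products resolved on 1% agarose in 1xTBE, 20 V for 18 h, EtBr-stained, destained in water, imaged. Catenated versus decatenated kDNA judged by migration.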

[11] = molecular target: T2, human Topo IIβ; assay: kDNA decatenation assay; type: biochemical; conditions: gel
Outline: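 Decatenation: 250 ng kDNA was mixed with test compound in reaction buffer. The reaction was started with diluted human Topo IIβ and run for 30 min at 37 °C, then stopped with loading buffer. Products were resolved on a 1% agarose gel in 1× TBE at 20 V for 18 h and stained with ethidium bromide. ETP and ICRF-187 were references.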

[12] = molecular target: T1, Topo IIα; assay: DNA cleavage assay; type: biochemical; conditions: for Stabilisation of Topo IIα/DNA cleavage complex (linear pBR322 plasmid): gel, ETP 100 µM
Outline: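 Reaction mix as for the human Topo IIα relaxation assay (plasmid DNA, test compound, reaction buffer), but with fivefold more enzyme. Reaction started by adding human Topo IIα, then 10 min at 37 °C. Products separated by agarose gel electrophoresis in 1× TBE containing EtBr (1 µg/ml), and linear plasmid scored on the gel.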

[13] = tested on: A549; assay: Clonogenic assay; type: cell-based, human; conditions: 24 h treatment, eight days culture, vs DMSO
Outline: (§2)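 A549 or HCT-116 cells were seeded at 400 cells/well and exposed to a range of test compound concentrations for 24 h. After washing, cells were grown for eight days, then fixed in methanol and stained with 0.5% crystal violet. Colonies were counted and viability calculated relative to control. Mean ± SD of three independent experiments.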

[14] = tested on: HCT-116; assay: Clonogenic assay; type: cell-based, human; conditions: 24 h treatment, eight days culture, vs DMSO
Outline: as §2

[15] = tested on: A549; assay: Annexin V-FITC/7-AAD apoptosis assay; type: cell-based, human; conditions: Annexin V/7-AAD
[16] = tested on: HCT-116; assay: Annexin V-FITC/7-AAD apoptosis assay; type: cell-based, human; conditions: for Necrosis activation HCT-116: statistically significant, **p < 0.001
[17] = tested on: A549; assay: Caspase-3/7 activation; type: cell-based, human; conditions: 24 h, equitoxic concentrations
[18] = tested on: HCT-116; assay: TUNEL DNA fragmentation analysis; type: cell-based, human; conditions: 24 and 48 h; more pronounced than on A549
[19] = tested on: HCT-116; assay: Cell cycle analysis; type: cell-based, human; conditions: equitoxic concentrations, 24 and 48 h
[20] = tested on: A549; assay: BrdU incorporation assay; type: cell-based, human; conditions: equitoxic (IC50) concentration, 24 or 48 h
[21] = tested on: HCT-116; assay: BrdU incorporation assay; type: cell-based, human; conditions: equitoxic (IC50) concentration, 24 or 48 h
[22] = tested on: MCF-7; assay: Cell cycle analysis; type: cell-based, human; conditions: 48 h exposure, equitoxic concentration, p < 0.00001
[23] = tested on: A549; conditions: reference, 50 µM added 15 min before end of incubation
[24] = tested on: HCT-116; conditions: reference, 50 µM added 15 min before end of incubation
[25] = tested on: A549; conditions: read-out: IC50 cytotoxic activity A549; 72 h ref 51; cited from earlier work
[26] = tested on: MCF-7; conditions: read-out: IC50 cytotoxic activity MCF-7; 72 h ref 51; cited from earlier work
[27] = concentration series up to highest concentration tested

| SMILES | IC50 [1] [nM] | IC50 [2] [nM] | IC50 [3] [nM] | IC50 [4] [nM] | IC50 [5] [nM] | IC50 [6] [nM] | Stabilisation of Topo IIα/DNA cleavage complex (linear pBR322 plasmid) [12] | Colony-forming ability A549 [13] | Caspase-3/7 activation, increase compared to control A549 [17] [fold] | also measured |
| --- | --- | --- | --- | --- | --- | --- | --- | --- | --- | --- |
| c1coc(-c2ccc3c(c2)[nH]c2cc(-c4ccco4)ccc23)c1 [Compound 27a, 2,7-Di(2-furyl)-9H-carbazole] | 260 ± 120 | 220 ± 40 | 790 ± 210 | 370 ± 50 | 450 ± 150 | 190 ± 70 | do not stabilise the covalent cleavage complex | reduced the colony number | 3.4 | IC50 [7]: < 1000 nM; Inhibition of Topo IIα-mediated pBR322 relaxation ([8]; highest tested concentrations): moderately affected; Inhibition of Topo IIβ-mediated pBR322 relaxation ([9]; highest tested concentrations): moderately affected; Inhibition of Topo IIα-mediated kDNA decatenation [10, 27]: either completely inhibited decatenation only at the highest concentration tested, or partially inhibited the decatenation of higher-order catenates; Inhibition of Topo IIβ-mediated kDNA decatenation ([11]; 100 µM): completely inhibited decatenation; Colony-forming ability HCT-116 [14]: reduced the colony number; Increase in fraction of apoptotic cells compared to control A549 [15]: eightfold increase; Increase in fraction of apoptotic cells compared to control HCT-116 ([16]; Annexin V/7-AAD): eightfold increase; Necrosis activation HCT-116 [16]: slightly activated necrosis; TUNEL-positive cells HCT-116 [18]: most massive effect |
| c1coc(-c2ccc3[nH]c4ccc(-c5ccco5)cc4c3c2)c1 [Compound 36a, 3,6-Di(2-furyl)-9H-carbazole] | 930 ± 150 | 480 ± 60 | 1390 ± 290 | 990 ± 180 | 2190 ± 300 | 1650 ± 130 | do not stabilise the covalent cleavage complex | reduced the colony number | 5.7 | Isoform selectivity of relaxation inhibition (Topo IIα vs Topo IIβ) ([8]; from relaxation gels with both isoforms): selectively inhibits the relaxation activity of Topo IIα; Inhibition of Topo IIα-mediated pBR322 relaxation ([8]; 20–100 µM): fully inhibited DNA relaxation; Inhibition of Topo IIβ-mediated pBR322 relaxation ([9]; 20–100 µM): did not impact Topo IIβ activity; Inhibition of Topo IIα-mediated kDNA decatenation ([10]; 4–100 µM): effective and concentration-dependent inhibition; Inhibition of Topo IIβ-mediated kDNA decatenation ([11]; highest concentration tested): partially inhibiting decatenation only at the highest concentration tested; Effect on ETP-induced DNA cleavage (linear plasmid) ([12]; co-treatment with ETP, Topo IIα): reduced the level of linear plasmid; Colony-forming ability HCT-116 [14]: reduced the colony number; Cell cycle effect HCT-116 (G0/G1 phase) [19]: time-dependent increase in the number of cells in the G0/G1 phase |
| c1csc(-c2ccc3[nH]c4ccc(-c5cccs5)cc4c3c2)c1 [Compound 36b, 3,6-Di(2-thienyl)-9H-carbazole] | 600 ± 100 | 270 ± 110 | 830 ± 210 | 710 ± 60 | 1400 ± 240 | 320 ± 110 | do not stabilise the covalent cleavage complex | lower inhibitory activity | 2.5 | Inhibition of Topo IIα-mediated pBR322 relaxation ([8]; highest tested concentrations): moderately affected; Inhibition of Topo IIβ-mediated pBR322 relaxation ([9]; highest tested concentrations): moderately affected; Inhibition of Topo IIα-mediated kDNA decatenation [10, 27]: either completely inhibited decatenation only at the highest concentration tested, or partially inhibited the decatenation of higher-order catenates; Decrease in BrdU-positive cells A549 [20]: approximately 4 fold; Decrease in BrdU-positive cells HCT-116 [21]: ~3.5 fold; Cells in G0/G1 phase MCF-7 [22]: 59.85 ± 2.15%; Necrosis activation HCT-116 [16]: slightly activated necrosis |
| COc1cc([C@@H]2c3cc4c(cc3[C@@H](O[C@@H]3O[C@@H]5CO[C@@H](C)O[C@H]5[C@H](O)[C@H]3O)[C@H]3COC(=O)[C@H]23)OCO4)cc(OC)c1O [Etoposide, etoposide, reference compound] | 540 ± 210 | 390 ± 10 | 830 ± 150 | 610 ± 40 | 11900 ± 1310 | – | – | – | – | – |
| N#CC(C#N)=NNc1ccc(OC(F)(F)F)cc1 [FCCP, carbonyl cyanide 4-(trifluoromethoxy)phenylhydrazone] | – | – | – | – | – | – | – | – | – | Increase in JC-1 monomers vs control A549 [23]: 11 fold; Increase in JC-1 monomers vs control HCT-116 [24]: 6.3 fold |
| C[C@@H](CN1CC(=O)NC(=O)C1)N1CC(=O)NC(=O)C1 [ICRF-187, reference compound] | – | – | – | – | – | – | – | – | – | Inhibition of Topo IIα-mediated pBR322 relaxation ([8]; reference at 100 µM): completely inhibited relaxation activity; Inhibition of Topo IIβ-mediated pBR322 relaxation ([9]; reference at 100 µM): relatively lower inhibitory effects; Inhibition of Topo IIβ-mediated kDNA decatenation ([11]; 100 µM): more significant effect than ETP |
| O=C1NC(=S)NC(=O)C1C(=O)Nc1ccccc1 [merbarone] | – | – | – | – | – | – | – | – | – | IC50 [25]: 40000 ± 2700 nM; IC50 [26]: 83900 ± 3000 nM |
